Data reported in ChEMBL document CHEMBL4339192, “De Novo Designed Amphipathic α-Helical Antimicrobial Peptides Incorporating Dab and Dap Residues on the Polar Face To Treat the Gram-Negative Pathogen, Acinetobacter baumannii” (J Med Chem, 2019).
Values after ≈ are worked out from the molar mass of the structure shown. Where a SMILES comes first, the peptide text is derived from it. [ ]: non-standard residue; d: D form. dOrn = NCCC[C@@H](N)C(=O)O

Tests used:
Assay type in all cases: functional
Acinetobacter baumannii [1] = assay: Antibacterial activity against Acinetobacter baumannii isolate 1035794 measured after 24 hrs by microtiter dilution method; details: isolate 1035794, 24 h
Procedure, shortened: (§1)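 Broth microdilution in Mueller-Hinton (MH) medium. […] Plates were incubated 24 h at 37 °C. MIC was the lowest peptide concentration that inhibited growth, based on three sets of replicates.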

Acinetobacter baumannii [2] = assay: Antibacterial activity against Acinetobacter baumannii isolate 1002956 measured after 24 hrs by microtiter dilution method; details: isolate 1002956, 24 h; procedure, shortened: as §1
Acinetobacter baumannii [3] = assay: Antibacterial activity against Acinetobacter baumannii isolate 1035166 measured after 24 hrs by microtiter dilution method; details: isolate 1035166, 24 h; procedure, shortened: as §1
Acinetobacter baumannii [4] = assay: Antibacterial activity against Acinetobacter baumannii isolate 1010245 measured after 24 hrs by microtiter dilution method; details: isolate 1010245, 24 h; procedure, shortened: as §1
Acinetobacter baumannii [5] = assay: Antibacterial activity against Acinetobacter baumannii isolate 961997 measured after 24 hrs by microtiter dilution method; details: isolate 961997, 24 h; procedure, shortened: as §1
Acinetobacter baumannii [6] = assay: Antibacterial activity against Acinetobacter baumannii isolate 963659 measured after 24 hrs by microtiter dilution method; details: isolate 963659, 24 h; procedure, shortened: as §1
Acinetobacter baumannii [7] = assay: Antibacterial activity against Acinetobacter baumannii isolate 952654 measured after 24 hrs by microtiter dilution method; details: isolate 952654, 24 h; procedure, shortened: as §1
Acinetobacter baumannii [8] = assay: Antibacterial activity against Acinetobacter baumannii isolate 965463 measured after 24 hrs by microtiter dilution method; details: isolate 965463, 24 h; procedure, shortened: as §1
Acinetobacter baumannii [9] = assay: Antibacterial activity against polymyxin B/colistin-resistant Acinetobacter baumannii M89941 measured after 24 hrs by microtiter dilution method; details: M89941, 24 h; procedure, shortened: as §1
Acinetobacter baumannii [10] = assay: Antibacterial activity against polymyxin B/colistin-resistant Acinetobacter baumannii M89951 measured after 24 hrs by microtiter dilution method; details: M89951, 24 h; procedure, shortened: as §1
Acinetobacter baumannii [11] = assay: Antibacterial activity against polymyxin B/colistin-resistant Acinetobacter baumannii M89949 measured after 24 hrs by microtiter dilution method; details: M89949, 24 h; procedure, shortened: as §1
Acinetobacter baumannii [12] = assay: Antibacterial activity against Acinetobacter baumannii isolate 9383370 measured after 24 hrs by microtiter dilution method; details: isolate 9383370, 24 h; procedure, shortened: as §1
Acinetobacter baumannii [13] = assay: Antibacterial activity against Acinetobacter baumannii isolate 964304 measured after 24 hrs by microtiter dilution method; details: isolate 964304, 24 h; procedure, shortened: as §1
Acinetobacter baumannii [14] = assay: Antibacterial activity against Acinetobacter baumannii isolate 968886 measured after 24 hrs by microtiter dilution method; details: isolate 968886, 24 h; procedure, shortened: as §1
Acinetobacter baumannii [15] = assay: Antibacterial activity against polymyxin B/colistin-resistant Acinetobacter baumannii M89963 measured after 24 hrs by microtiter dilution method; details: M89963, 24 h; procedure, shortened: as §1
Acinetobacter baumannii [16] = assay: Antibacterial activity against polymyxin B/colistin-resistant Acinetobacter baumannii M89952 measured after 24 hrs by microtiter dilution method; details: M89952, 24 h; procedure, shortened: as §1
Acinetobacter baumannii [17] = assay: Antibacterial activity against polymyxin B/colistin-resistant Acinetobacter baumannii M89953 measured after 24 hrs by microtiter dilution method; details: M89953, 24 h; procedure, shortened: as §1
Acinetobacter baumannii [18] = assay: Antibacterial activity against Acinetobacter baumannii isolate 1017395 measured after 24 hrs by microtiter dilution method; details: isolate 1017395, 24 h; procedure, shortened: as §1
Acinetobacter baumannii [19] = assay: Antibacterial activity against Acinetobacter baumannii 649 measured after 24 hrs in presence of 25% human serum by microtiter dilution method; details: Acinetobacter baumannii, 649, 24 h
Procedure, shortened: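 Blood strain 649 was tested by MH broth microdilution with and without 25% (v/v) human serum added to the medium. The test used a final inoculum of 5 × 10^5 cfu/mL and incubation at 37 °C. The ratio is the MIC in serum over the MIC in MH alone.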

Acinetobacter baumannii [20] = assay: Antibacterial activity against Acinetobacter baumannii isolate 1010282 measured after 24 hrs by microtiter dilution method; details: isolate 1010282, 24 h; procedure, shortened: as §1
Acinetobacter baumannii [21] = assay: Antibacterial activity against polymyxin B/colistin-resistant Acinetobacter baumannii M89955 measured after 24 hrs by microtiter dilution method; details: M89955, 24 h; procedure, shortened: as §1
Acinetobacter baumannii [22] = assay: Antibacterial activity against Acinetobacter baumannii 649 measured after 24 hrs by microtiter dilution method; details: Acinetobacter baumannii, 649, 24 h; procedure, shortened: as §1
Acinetobacter baumannii [23] = assay: Antibacterial activity against Acinetobacter baumannii isolate 977751 measured after 24 hrs by microtiter dilution method; details: isolate 977751, 24 h; procedure, shortened: as §1
Acinetobacter baumannii [24] = assay: Antibacterial activity against Acinetobacter baumannii isolate 1021371 measured after 24 hrs by microtiter dilution method; details: isolate 1021371, 24 h; procedure, shortened: as §1
Acinetobacter baumannii [25] = assay: Antibacterial activity against Acinetobacter baumannii isolate 981650 measured after 24 hrs by microtiter dilution method; details: isolate 981650, 24 h; procedure, shortened: as §1
Acinetobacter baumannii [26] = assay: Antibacterial activity against Acinetobacter baumannii isolate 1018887 measured after 24 hrs by microtiter dilution method; details: isolate 1018887, 24 h; procedure, shortened: as §1
Acinetobacter baumannii [27] = assay: Antibacterial activity against Acinetobacter baumannii isolate 1001611 measured after 24 hrs by microtiter dilution method; details: isolate 1001611, 24 h; procedure, shortened: as §1
Acinetobacter baumannii [28] = assay: Antibacterial activity against Acinetobacter baumannii isolate 963618 measured after 24 hrs by microtiter dilution method; details: isolate 963618, 24 h; procedure, shortened: as §1
Acinetobacter baumannii [29] = assay: Antibacterial activity against Acinetobacter baumannii isolate 1007660 measured after 24 hrs by microtiter dilution method; details: isolate 1007660, 24 h; procedure, shortened: as §1

| SMILES | MIC (Acinetobacter baumannii [1]) [µM] | MIC (Acinetobacter baumannii [2]) [µM] | MIC (Acinetobacter baumannii [3]) [µM] | MIC (Acinetobacter baumannii [4]) [µM] | MIC (Acinetobacter baumannii [5]) [µM] | MIC (Acinetobacter baumannii [6]) [µM] | MIC (Acinetobacter baumannii [7]) [µM] | MIC (Acinetobacter baumannii [8]) [µM] | MIC (Acinetobacter baumannii [9]) [µM] | MIC (Acinetobacter baumannii [10]) [µM] | MIC (Acinetobacter baumannii [11]) [µM] | MIC (Acinetobacter baumannii [12]) [µM] | MIC (Acinetobacter baumannii [13]) [µM] | MIC (Acinetobacter baumannii [14]) [µM] | MIC (Acinetobacter baumannii [15]) [µM] | MIC (Acinetobacter baumannii [16]) [µM] | MIC (Acinetobacter baumannii [17]) [µM] | MIC (Acinetobacter baumannii [18]) [µM] | MIC (Acinetobacter baumannii [21]) [µM] | MIC (Acinetobacter baumannii [22]) [µM] | further results |
| --- | --- | --- | --- | --- | --- | --- | --- | --- | --- | --- | --- | --- | --- | --- | --- | --- | --- | --- | --- | --- | --- |
| CC(=O)N[C@H](CCCCN)C(=O)N[C@H](CC(C)C)C(=O)N[C@H](CCCCN)C(=O)N[C@H](CO)C(=O)N[C@H](CC(C)C)C(=O)N[C@H](CC(C)C)C(=O)N[C@H](CCCCN)C(=O)N[C@@H](C(=O)N[C@H](CC(C)C)C(=O)N[C@H](CO)C(=O)N[C@H](CCCCN)C(=O)N[C@H](C)C(=O)N[C@H](CCCCN)C(=O)N[C@H](C)C(=O)N[C@H](C)C(=O)N[C@H](CCCCN)C(=O)N[C@H](CC(C)C)C(=O)N[C@H](CCCCN)C(=O)N[C@@H](C(=O)N[C@H](CC(C)C)C(=O)N[C@H](CC(C)C)C(=O)N[C@H](CCCCN)C(=O)N[C@H](C)C(=O)N[C@H](CC(C)C)C(=O)N[C@H](CO)C(=O)N[C@H](CCCCN)C(N)=O)[C@H](C)O)[C@H](C)O (Ac-[dK][dL][dK][dS][dL][dL][dK][dT][dL][dS][dK][dA][dK][dA][dA][dK][dL][dK][dT][dL][dL][dK][dA][dL][dS][dK]-NH2) | 0.7 (≈ 2.01 µg/mL) | 0.3 (≈ 0.86 µg/mL) | 0.7 (≈ 2.01 µg/mL) | 0.7 (≈ 2.01 µg/mL) | 1.4 (≈ 4.01 µg/mL) | 0.7 (≈ 2.01 µg/mL) | 0.7 (≈ 2.01 µg/mL) | 0.7 (≈ 2.01 µg/mL) | 0.3 (≈ 0.86 µg/mL) | 0.3 (≈ 0.86 µg/mL) | 0.7 (≈ 2.01 µg/mL) | 0.7 (≈ 2.01 µg/mL) | 1.4 (≈ 4.01 µg/mL) | 0.7 (≈ 2.01 µg/mL) | 0.7 (≈ 2.01 µg/mL) | 0.7 (≈ 2.01 µg/mL) | 0.7 (≈ 2.01 µg/mL) | 0.7 (≈ 2.01 µg/mL) | 0.3 (≈ 0.86 µg/mL) | 0.3 (≈ 0.86 µg/mL) | MIC (Acinetobacter baumannii [19]): 0.3 µM; MIC (Acinetobacter baumannii [20]): 0.7 µM (≈ 2.01 µg/mL); MIC (Acinetobacter baumannii [23]): 0.3 µM (≈ 0.86 µg/mL); MIC (Acinetobacter baumannii [24]): 0.7 µM (≈ 2.01 µg/mL); MIC (Acinetobacter baumannii [25]): 0.7 µM (≈ 2.01 µg/mL); MIC (Acinetobacter baumannii [26]): 0.7 µM (≈ 2.01 µg/mL); MIC (Acinetobacter baumannii [27]): 0.7 µM (≈ 2.01 µg/mL) |
| CC(=O)N[C@H](CCCCN)C(=O)N[C@H](CC(C)C)C(=O)N[C@H](CCCCN)C(=O)N[C@H](CO)C(=O)N[C@H](CC(C)C)C(=O)N[C@H](CC(C)C)C(=O)N[C@H](CCCCN)C(=O)N[C@@H](C(=O)N[C@H](CC(C)C)C(=O)N[C@H](CO)C(=O)N[C@H](CCCCN)C(=O)N[C@H](C)C(=O)N[C@H](CCCCN)C(=O)N[C@H](C)C(=O)N[C@H](C)C(=O)N[C@H](CCCCN)C(=O)N[C@H](CC(C)C)C(=O)N[C@H](CCCCN)C(=O)N[C@@H](C(=O)N[C@H](CC(C)C)C(=O)N[C@H](CC(C)C)C(=O)N[C@H](CCCCN)C(=O)N[C@H](C)C(=O)N[C@H](CC(C)C)C(=O)N[C@H](CO)C(=O)N[C@H](CO)C(N)=O)[C@H](C)O)[C@H](C)O (Ac-[dK][dL][dK][dS][dL][dL][dK][dT][dL][dS][dK][dA][dK][dA][dA][dK][dL][dK][dT][dL][dL][dK][dA][dL][dS][dS]-NH2) | 1.4 (≈ 3.95 µg/mL) | 0.7 (≈ 1.98 µg/mL) | 1.4 (≈ 3.95 µg/mL) | 0.7 (≈ 1.98 µg/mL) | 1.4 (≈ 3.95 µg/mL) | 1.4 (≈ 3.95 µg/mL) | 1.4 (≈ 3.95 µg/mL) | 0.7 (≈ 1.98 µg/mL) | 0.7 (≈ 1.98 µg/mL) | 0.7 (≈ 1.98 µg/mL) | 0.7 (≈ 1.98 µg/mL) | 0.7 (≈ 1.98 µg/mL) | 1.4 (≈ 3.95 µg/mL) | 0.7 (≈ 1.98 µg/mL) | 0.7 (≈ 1.98 µg/mL) | 0.7 (≈ 1.98 µg/mL) | 1.5 (≈ 4.24 µg/mL) | 1.4 (≈ 3.95 µg/mL) | 0.7 (≈ 1.98 µg/mL) | 0.7 (≈ 1.98 µg/mL) | MIC (Acinetobacter baumannii [28]): 0.7 µM (≈ 1.98 µg/mL); MIC (Acinetobacter baumannii [19]): 0.7 µM; MIC (Acinetobacter baumannii [20]): 1.4 µM (≈ 3.95 µg/mL); MIC (Acinetobacter baumannii [23]): 0.7 µM (≈ 1.98 µg/mL); MIC (Acinetobacter baumannii [24]): 1.4 µM (≈ 3.95 µg/mL); MIC (Acinetobacter baumannii [29]): 0.7 µM (≈ 1.98 µg/mL); MIC (Acinetobacter baumannii [26]): 1.4 µM (≈ 3.95 µg/mL); MIC (Acinetobacter baumannii [27]): 0.7 µM (≈ 1.98 µg/mL) |
| CC(=O)N[C@H](CCCCN)C(=O)N[C@H](CC(C)C)C(=O)N[C@H](CCCN)C(=O)N[C@H](CO)C(=O)N[C@H](CC(C)C)C(=O)N[C@H](CC(C)C)C(=O)N[C@H](CCCN)C(=O)N[C@@H](C(=O)N[C@H](CC(C)C)C(=O)N[C@H](CO)C(=O)N[C@H](CCCN)C(=O)N[C@H](C)C(=O)N[C@H](CCCCN)C(=O)N[C@H](C)C(=O)N[C@H](C)C(=O)N[C@H](CCCCN)C(=O)N[C@H](CC(C)C)C(=O)N[C@H](CCCN)C(=O)N[C@@H](C(=O)N[C@H](CC(C)C)C(=O)N[C@H](CC(C)C)C(=O)N[C@H](CCCN)C(=O)N[C@H](C)C(=O)N[C@H](CC(C)C)C(=O)N[C@H](CO)C(=O)N[C@H](CCCN)C(N)=O)[C@H](C)O)[C@H](C)O (Ac-[dK][dL][dOrn][dS][dL][dL][dOrn][dT][dL][dS][dOrn][dA][dK][dA][dA][dK][dL][dOrn][dT][dL][dL][dOrn][dA][dL][dS][dOrn]-NH2) | – | – | – | – | – | – | – | – | 0.7 (≈ 1.95 µg/mL) | 0.7 (≈ 1.95 µg/mL) | 0.7 (≈ 1.95 µg/mL) | – | – | – | 0.4 (≈ 1.11 µg/mL) | – | 0.4 (≈ 1.11 µg/mL) | – | 0.4 (≈ 1.11 µg/mL) | 0.4 (≈ 1.11 µg/mL) | – |
